Measured values gathered from unrelated publications.
Protocols differ between the studies behind these lines.
Target: Cyclin-dependent kinase 8 (CDK8, Homo sapiens, UniProt P49336)

SMILES	effect on	method	tested at	remaining binding
CCOCCn1cc(C(=O)Nc2ccc(-n3nc(-c4cccnc4)cc3C(F)(F)F)cn2)ccc1=O	cell-free assay	competition with immobilised ligand	1 µM	100%
N[C@@H]1CCN(c2nccc(-c3cnn4ncccc34)n2)C1	binding	–	1 µM	100%
O=C(c1ccc(Nc2ncc(Cl)c(-c3cc4ccccc4s3)n2)cc1)N1CCC(N2CCCC2)CC1	binding	competition with immobilised ligand	1 µM	100%
CC1CCCN1c1nccc(-c2cnn3ncccc23)n1 (centres unmarked)	binding	–	1 µM	100%
O=C(NCCCN1CCOCC1)c1ccc(Nc2nccc(-c3cc4ccccc4s3)n2)cc1	binding	competition with immobilised ligand	1 µM	79%
N#CC1(c2ccccn2)CCN(Cc2cc(C(=O)N3CCCC3)c(=O)n3ccccc23)CC1	cell-free assay	competition with immobilised ligand	1 µM	100%
COc1cnc(Nc2cccc(S(N)(=O)=O)c2)nc1N1CCN(c2ccccc2)C(=O)C1	binding	competition with immobilised ligand	1 µM	93%
C[C@H](NC(=O)c1cnc2n1[C@](C)(Cc1ccc(C#N)cc1)C(=O)N2c1cc(Cl)c(F)c(Cl)c1)C(=O)NC1(c2ccccn2)CC1	cell-free assay	competition with immobilised ligand	1 µM	100%
c1cnn2ncc(-c3ccnc(N4CCC45COC5)n3)c2c1	binding	–	1 µM	100%
c1cncc(-c2cccc(Nc3nccc(NC4CCCCC4)n3)c2)c1	binding	competition with immobilised ligand	10 µM	66%
O=C(NS(=O)(=O)c1ccc(NCC2CCOCC2)c([N+](=O)[O-])c1)c1ccc(N2CCN(Cc3ccc(C(F)(F)F)cc3-c3ccc(Cl)cc3)CC2)cc1Oc1cnc2[nH]ccc2c1	cell-free assay	competition with immobilised ligand	1 µM	100%
F[C@@H]1CCN(c2nccc(-c3cnn4ncccc34)n2)C1	binding	–	1 µM	100%
O=C(Nc1c[nH]nc1C(=O)NC1CCNCC1)c1cc(F)cc(F)c1	binding	competition with immobilised ligand	1 µM	97%
CC1=C(C#N)C(c2ccc3c(c2)c(NC(=O)c2ccccc2C)nn3C)C(C#N)=C(C)N1	cell-free assay	competition with immobilised ligand	1 µM	97%
CNC(=O)[C@@H]1CC[C@@H](n2c(-c3ccc4cnccc4c3)nc3ccc(C(=O)NCc4cccc(C(N)=O)c4)cc32)C1	binding	competition with immobilised ligand	1 µM	100%
Cc1cnc(Nc2ccc(C(=O)N3CCC(N4CCCC4)CC3)cc2)nc1-c1cc2ccccc2s1	binding	competition with immobilised ligand	1 µM	89%
C[C@@H]1CCN(c2nccc(-c3cnn4ncccc34)n2)C1	binding	–	1 µM	51%
CO[C@@H](C)c1c(Nc2ccc([C@H](N(C)C(=O)C3CCS(=O)(=O)CC3)C(F)(F)F)cc2)cnc2cc(Cl)nn12	binding	competition with immobilised ligand	1 µM	39%
CN(C)c1ncc(F)c(-c2cnn3ncccc23)n1	binding	–	1 µM	87%
CCN1CCN(Cc2ccc(C(=O)Nc3ccc(C)c(Oc4ccc5c(c4)CC(=O)N5)c3)cc2C(F)(F)F)CC1	binding	competition with immobilised ligand	1 µM	67%
